Bioassay records as filed in PubChem BioAssay.
CHT inh: inhibits the human high affinity choline transporter; Q9GZV3; CHT-expressing cells, membrane potential dye, choline response; hits give low values; B-score at 10 µM; 0.86% of 310,000 active;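 active = B-score over 3 SD under the library average, and starting fluorescence ratio not unusually high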;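 also: choline stimulus applied at its EC90 after an EC20 pre-addition; B-score computed on integrated fluorescence ratio after choline addition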
CHT PAM: allosteric activators of human choline transporter CHT; Q9GZV3; CHT-expressing cells, membrane potential dye, choline EC20; hits give high values; LV-AA mutant CHT in HEK293 cells; B-score at 10 µM; 0.49% of 310,000 active; AID 488977;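 active = initial fluorescence not abnormally high and integrated response B-score, plate-corrected, over 3 SD above library mean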
HSF-1 act: increases HSF-1 driven luciferase reporter signal | NIH3T3-HGL HSF-1 luciferase reporter, MG132, 8 h; 100% = twice DMSO control signal | activation, % at 9 µM | 1.7% of 300,000 active | AID 504408;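 active = mean replicate activation of at least 50% with a set share of replicates each reaching 50%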;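 also: 0% = median of the neutral control wells and 100% = twice that signal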
Hep lipid drop: hepatic lipid droplet formation modulation; inhibition, % at 6.5 µM; AID 1656; 0.4% of 240,000 active; AML12 mouse hepatocytes, oleate lipid droplets, BODIPY imaging;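 active = lipid droplet intensity inhibited by at least 50%, with more than 500 cells counted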
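material = mouse AML12 hepatocyte cell line, fixed after treatment | also added = 100 µM oleic acid challenge | doses = compound at 6.5 µM only | schedule = overnight exposure | technique = Image-based BODIPY and DAPI two-channel analysis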
HSF1 inhib: HSF1 inhibition; AID 2098; 0.77% of 300,000 active; NIH3T3-HGL HSE-luciferase, MG132-induced, luminescence 8 h; hits give low values; activity change, negative = inhibition, % at 7.5 µM (by protocol);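 active = more than half of replicate wells show activity change below -50%, luminescence cut by over half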;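 also: luciferase reports HSF-1 transcriptional activity via heat shock element; 0% = median of DMSO wells and -100% = zero luminescence signal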
PHOSPHO1 inh: blocks human PHOSPHO1 phosphatase activity. Q8TCT1. recombinant PHOSPHO1, absorbance phosphatase assay. inhibition, % at 13.3 µM. 1.1% of 290,000 active. AID 1565; in the data active = inhibition above about 60%
Target sequence (Q8TCT1 whole entry, looked up): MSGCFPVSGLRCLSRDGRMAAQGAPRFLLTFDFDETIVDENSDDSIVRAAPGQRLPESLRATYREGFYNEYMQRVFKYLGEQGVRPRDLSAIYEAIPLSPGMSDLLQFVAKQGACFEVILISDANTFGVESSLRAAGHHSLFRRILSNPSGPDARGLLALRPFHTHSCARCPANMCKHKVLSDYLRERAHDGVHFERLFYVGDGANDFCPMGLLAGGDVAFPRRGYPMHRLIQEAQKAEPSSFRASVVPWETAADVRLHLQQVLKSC
Lipid drop inh: hepatic lipid droplet formation inhibition, confirmed. AML12 mouse hepatocytes, BODIPY lipid droplet imaging; droplets induced with 100 µM oleic acid. shares compounds with Hep lipid drop. 65% of 870 active. inhibition, % at 5.2 µM. AID 463183;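 active = inhibition of lipid droplet metric at least 50%, with more than 300 cells in each of four replicates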;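 also: plate controls were DMSO with oleic acid for no effect and 5 µM Triacsin-C for full effect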
AML12 cytotox: counter-screen for cytotoxicity in AML12 mouse hepatocytes; AID 463200; DAPI nuclear morphology cytotoxicity imaging; hits give high values; cells fed 100 µM oleate overnight; 3% of 870 active; z-score at 5 µM; shares compounds with Hep lipid drop; in the data active = z-score above about 6.3;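 also: compound exposure lasted overnight at 37 °C before fixation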
AML12 tox conf: AML12 hepatocyte cytotoxicity, confirmed | shares compounds with Hep lipid drop | AML12 mouse hepatocyte viability, ATP luminescence; cells loaded with 100 µM oleic acid | cytotoxicity, % at 50 µM | 530 tested, under 10 active | AID 463219;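 active = cytotoxicity above 50% in each of four replicates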;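 also: compound exposure lasted overnight at 37 °C before the ATP read; 0% = DMSO-treated cells and 100% = wells with no cells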
An asterisk follows results filed as active; i = inactive; ? = inconclusive; . = not tested or not shown. Rows were chosen to be rich in hits. Some 4.9% of all compounds tested hit in one or more screens of this group.

SMILES	CHT inh	CHT PAM	HSF-1 act	Hep lipid drop	HSF1 inhib	PHOSPHO1 inh	Lipid drop inh	AML12 cytotox	AML12 tox conf
O=C(NCC(c1ccco1)N1CCc2ccccc21)c1c(F)cccc1F (configuration not stated)	i	i	-11	.	-4	.	.	.	.
O=C(CCc1ccccc1)NNC(=O)c1ccc(Cl)cc1	i	i	-4	4	-1	-32	.	.	.
FC(F)(F)COc1nc(N2CCOCC2)nc(N(c2ccccc2)c2ccccc2)n1	i	i	28	51*	2	1	73*	0.91	-14
Cc1ccc(C2/C(=C(/O)c3cnn(-c4ccccc4)c3C)C(=O)C(=O)N2CCCN2CCOCC2)o1 (configuration not stated)	i	i	32	96*	15	45	26	0.73	.
COc1ccccc1NC1=C(N2CCCCC2)C(=O)c2ccccc2C1=O	i	i	-18	69*	-12	15	40	-0.26	.
CC1=C(C(=O)OCC2CCCO2)C(c2ccc(Cl)c(Cl)c2)NC(=O)N1 (configuration not stated)	i	i	-1	57*	8	-3	35	-0.64	.
COC(=O)c1ccc(CSc2n[nH]c(=S)s2)o1	i	i	2	-2	7	102*	.	.	.
COc1ccc(CCN2CC(C(=O)NCCc3ccc(C(F)(F)F)cc3)CCC2=O)cc1 (configuration not stated)	i	i	15	0	-3	37	.	.	.
Cc1ccc(NC(=O)Cc2ccc3c(c2)CCCC3)cc1C	i	i	.	53*	.	33	64*	0.49	9
CCCCNC(=O)C1CC(c2cccc(F)c2)=NO1 (configuration not stated)	i	i	7	-11	17	35	.	.	.
COc1cc(-c2c(-c3cc(OC)c(OC)c(OC)c3)noc2C)ccc1F	i	i	-25	?	-16	10	.	.	.
COc1ccc(-c2nnc(SCC(=O)NCc3cccs3)n2C)cc1	i	i	-33	-15	-14	14	.	.	.
CCCCCc1c(C)nc(SCC(=O)O)[nH]c1=O	i	i	8	-2	-3	28	.	.	.
Cc1[nH]n(-c2ccccc2)c(=O)c1N=Nc1ccc(Cl)cc1	i	i	18	54*	1	19	51	0.57	.
CCn1cc(C(=O)NCc2ccc(Cl)cc2)c(=O)c2cc(S(=O)(=O)N(C)C)ccc21	i	i	20	62*	10	14	45	-0.85	19
CCOc1ccc(CCNC(=O)CSc2cc(=O)n(CC)c3ccccc23)cc1OCC	i	i	5	93*	-9	-2	105*	-0.19	14
COC(=O)c1ccccc1NC(=O)c1cccc(NC(=O)c2ccc(Br)o2)c1C	i	i	-4	62*	10	-23	96*	0.025	12
CC(=O)c1c(C)[nH]c(C(=O)Nc2nc(-c3ccc(-c4ccccc4)cc3)cs2)c1C	i	i	14	95*	13	-2	-2	-0.39	.
O=C(NCCN1CCOCC1)c1ccc2c(c1)N(Cc1ccccc1F)C(=O)c1ccccc1S2(=O)=O	i	i	-6	-4	0	30	.	.	.
COc1ccc(Cl)cc1NC(=O)CN1C(=O)CSC1=O	i	i	-7	.	-1	25	.	.	.
COC(=O)c1cn(NC(=O)c2ccc([N+](=O)[O-])cc2Cl)c(=O)c2ccccc12	i	i	-18	50*	-15	7	25	0.56	.
COc1ccccc1N=Nc1c(C)[nH]n(-c2ccccc2)c1=O	i	i	3	56*	3	24	4	0.029	.
CCn1cc([N+](=O)[O-])c(C(=O)N2N=C(c3ccc4ccccc4c3)CC2c2cc(Br)ccc2O)n1 (configuration not stated)	i	i	21	89*	2	-4	77*	-1.5	11
O=C(Nc1cccc(Cn2cccn2)c1)c1cc2c(s1)CCCC2	i	i	-10	55*	-3	-4	57	-0.11	26
CC(C)CC(=O)N1CCN(S(=O)(=O)c2ccccc2)CC1	i	i	5	-1	-4	14	.	.	.
SMILES	CHT inh	CHT PAM	HSF-1 act	Hep lipid drop	HSF1 inhib	PHOSPHO1 inh	Lipid drop inh	AML12 cytotox	AML12 tox conf
CC1=C(C(=O)OCC2CCCO2)C(c2ccccc2Cl)NC(=O)N1 (configuration not stated)	i	i	-7	7	0	-6	.	.	.
C=CCOc1ccccc1CNCCc1ccc(S(N)(=O)=O)cc1	i	i	3	6	-4	-17	.	.	.
CCOc1ccc(CCNC(=O)COC(=O)c2c(C)nn(-c3ccccc3)c2C)cc1OCC	i	i	-16	86*	-1	33	110*	-0.39	15
O=C(Nc1scc(-c2ccccc2)c1C(=O)O)c1ccccc1F	i	i	4	6	-1	36	.	.	.
CC(C)Oc1ccccc1/C=N/Nc1ccccc1[N+](=O)[O-]	i	i	5	95*	-9	-2	115*	0.61	.
CC(C)(C)c1ccc(C(=O)c2c[nH]c(C(=O)NCc3cccs3)c2)cc1	i	i	1	.	4	13	.	.	.
CC(C)n1c(O)c(N=NC(=O)C2COc3ccccc3O2)c2ccccc21 (configuration not stated)	i	i	18	52*	18	29	-1	-1.1	.
COc1cc(/C(C)=N/NC(=O)c2cccc(S(=O)(=O)N3CCCC3)c2)cc(OC)c1OC	i	i	23	2	9	-4	.	.	.
Cc1cc(N2CCOCC2)n2nc(C)c(-c3ccccc3Cl)c2n1	i	i	12	78*	2	39	107*	-0.16	7
O=C(NC1CCCCC1)c1ccc(S(=O)(=O)N2CCOCC2)cc1	i	i	-1	.	-4	-1	.	.	.
CSC1=N/C(=C\c2ccc(C)cc2)C(=O)S1	i	i	6	.	0	19	.	.	.
CC(=O)c1ccc(OCC(=O)NC(=O)NC2CCCCC2)cc1	i	i	-10	-12	1	38	.	.	.
COc1ccc(C(=O)OC(C)C(=O)NC(C)CCc2ccccc2)cc1OC (configuration not stated)	i	i	5	103*	2	37	107*	-0.018	14
